Assay results from ChEMBL document CHEMBL3259653, “Potent and selective inhibitors of human reticulocyte 12/15-lipoxygenase as anti-stroke therapies” (J Med Chem, 2014).
Calls of active or inactive are those of the source. The calls are words filed in the database; no cut-off is given here.

Tests used:
Liver microsome [1] = test: Half life in rat liver microsomes in presence of NADPH; assay type: ADME
Summary of the method: (§1)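 Rat or mouse liver microsomes were incubated with NADPH, and half-life was taken from compound depletion. Run at a contract lab.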

[2] = Stability of the compound in DPBS buffer at pH 7.4 measured over 48 hrs; assay type: physicochemical; conditions: pH 7.4, 48 h
Liver [3] = test: Half life in mouse liver microsomes in presence of NADPH; assay type: ADME; summary of the method: as §1
Liver microsome [4] = test: Metabolic stability in rat liver microsomes measured over 1 hr in absence of NADPH; assay type: ADME
Summary of the method: (§2)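 Liver microsomes (mouse or rat) were incubated without NADPH over a 1 h period, and compound degradation was followed. Run at a contract lab.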

Plasma [5] = test: Half life in CD1 mouse plasma at 30 mg/kg, ip; assay type: ADME, organism-based; design: dose 30 mg/kg, route intraperitoneal; conditions: in vivo
Summary of the method: (§3)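 Male CD1 mice, 6–8 weeks old, given a single 30 mg/kg IP dose formulated as a solution in 10% Solutol, 10% Cremophor EL and 20% PEG 400 in saline. Plasma and brain were sampled at eight time points over 24 h, in triplicate. Study run at a contract lab.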

[6] = Stability of the compound in buffer at pH 2 measured over 48 hrs; assay type: physicochemical; conditions: pH 2, 48 h
Mus musculus = test: Neuroprotective activity in C57BL6J mouse distal middle cerebral artery occlusion model of permanent focal ischemia assessed as reduction in infarct size at 50 mg/kg, ip administered 2 hrs post ischemia induction measured after 24 hrs by TTC staining relative to vehicle-treated control; assay type: functional; design: scale not given: the % may be the effect or the level left; conditions: route intraperitoneal
Summary of the method: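 FeCl3-induced distal MCA occlusion: 10% FeCl3-saturated filter paper on intact dura along MCA under 1.5% isoflurane in N2O/O2, body temperature held at 37 ± 0.3 °C, rCBF followed by laser doppler for 3 h. Compound or DMSO vehicle given IP after 2 h ischemia. Sacrifice at 24 h; TTC staining of 1 mm slices, indirect infarct volume; surgeon and assessor blinded.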

Plasma [7] = test: Cmax in CD1 mouse plasma at 30 mg/kg, ip; assay type: ADME, organism-based; design: dose 30 mg/kg, route intraperitoneal; conditions: in vivo; summary of the method: as §3
[8] = target: T1, Prostaglandin G/H synthase 1 (Ovis aries) (UniProt P05979); test: Inhibition of ovine COX-1 using arachidonic acid as substrate assessed as consumption of oxygen at 5 uM preincubated for 5 mins followed by substrate addition by oxygen electrode-based assay relative to control
T1 sequence (whole entry): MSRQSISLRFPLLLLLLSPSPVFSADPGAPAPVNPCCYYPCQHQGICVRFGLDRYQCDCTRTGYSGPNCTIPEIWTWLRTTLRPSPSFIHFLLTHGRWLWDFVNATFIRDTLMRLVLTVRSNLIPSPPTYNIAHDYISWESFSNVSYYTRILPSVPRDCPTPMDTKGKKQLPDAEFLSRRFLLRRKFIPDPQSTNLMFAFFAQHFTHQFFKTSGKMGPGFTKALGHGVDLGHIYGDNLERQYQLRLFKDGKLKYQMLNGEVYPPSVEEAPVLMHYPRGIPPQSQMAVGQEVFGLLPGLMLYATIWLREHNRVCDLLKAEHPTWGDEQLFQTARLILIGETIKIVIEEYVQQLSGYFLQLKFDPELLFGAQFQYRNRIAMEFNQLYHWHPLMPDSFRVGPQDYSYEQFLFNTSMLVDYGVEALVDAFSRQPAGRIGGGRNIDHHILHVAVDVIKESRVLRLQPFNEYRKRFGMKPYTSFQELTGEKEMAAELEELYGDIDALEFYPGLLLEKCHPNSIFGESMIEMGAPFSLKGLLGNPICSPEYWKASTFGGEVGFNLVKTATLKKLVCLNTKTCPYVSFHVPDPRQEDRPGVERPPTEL
Summary of the method: (§4)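 COX-1 or COX-2 (2–5 μg) in 0.1 M Tris-HCl pH 8.0 with 5 mM EDTA, 2 mM phenol and 1 μM hematin at 37 °C. Inhibitor was preincubated 5 min, then 100 μM arachidonic acid was added. Oxygen consumption was read on an oxygen electrode, and percent inhibition was calculated against a DMSO control, with indomethacin as positive control.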

[9] = target: T2, Prostaglandin G/H synthase 2 (Homo sapiens) (UniProt P35354); test: Inhibition of human COX-2 using arachidonic acid as substrate assessed as consumption of oxygen at 5 uM preincubated for 5 mins followed by substrate addition by oxygen electrode-based assay relative to control; summary of the method: as §4
T2 sequence (whole entry): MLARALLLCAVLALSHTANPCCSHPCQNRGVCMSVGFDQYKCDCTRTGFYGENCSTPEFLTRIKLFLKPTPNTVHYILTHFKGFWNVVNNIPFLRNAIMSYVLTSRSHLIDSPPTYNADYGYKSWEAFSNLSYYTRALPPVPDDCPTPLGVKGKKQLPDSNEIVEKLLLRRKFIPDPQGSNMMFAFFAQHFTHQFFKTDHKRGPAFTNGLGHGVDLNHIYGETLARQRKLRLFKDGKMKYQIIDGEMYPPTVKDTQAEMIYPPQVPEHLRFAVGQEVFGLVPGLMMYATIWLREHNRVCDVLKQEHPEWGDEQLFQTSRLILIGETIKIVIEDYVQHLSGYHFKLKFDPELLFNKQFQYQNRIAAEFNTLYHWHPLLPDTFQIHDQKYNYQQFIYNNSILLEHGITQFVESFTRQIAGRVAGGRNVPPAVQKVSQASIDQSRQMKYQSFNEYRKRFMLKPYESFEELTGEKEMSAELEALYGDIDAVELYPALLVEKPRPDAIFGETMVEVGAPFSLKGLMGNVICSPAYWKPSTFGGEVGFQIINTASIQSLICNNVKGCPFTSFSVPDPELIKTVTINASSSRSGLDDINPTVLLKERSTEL

[10] = Metabolic stability in mouse plasma assessed as compound remaining measured at 2 hrs; assay type: ADME, cell-free; conditions: read-out: Stability
Summary of the method: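 Compound was incubated in mouse plasma, and the percent remaining was measured at 2 h. Run at a contract lab.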

[11] = target: T3, Polyunsaturated fatty acid lipoxygenase ALOX15 (Mus musculus) (UniProt P39654); test: Inhibition of 12/15-lipoxygenase in mouse HT22 cells assessed as protection against glutamate-induced cell death after 24 hrs by LDH release assay; assay type: cell-based; conditions: HT-22
T3 sequence (whole entry): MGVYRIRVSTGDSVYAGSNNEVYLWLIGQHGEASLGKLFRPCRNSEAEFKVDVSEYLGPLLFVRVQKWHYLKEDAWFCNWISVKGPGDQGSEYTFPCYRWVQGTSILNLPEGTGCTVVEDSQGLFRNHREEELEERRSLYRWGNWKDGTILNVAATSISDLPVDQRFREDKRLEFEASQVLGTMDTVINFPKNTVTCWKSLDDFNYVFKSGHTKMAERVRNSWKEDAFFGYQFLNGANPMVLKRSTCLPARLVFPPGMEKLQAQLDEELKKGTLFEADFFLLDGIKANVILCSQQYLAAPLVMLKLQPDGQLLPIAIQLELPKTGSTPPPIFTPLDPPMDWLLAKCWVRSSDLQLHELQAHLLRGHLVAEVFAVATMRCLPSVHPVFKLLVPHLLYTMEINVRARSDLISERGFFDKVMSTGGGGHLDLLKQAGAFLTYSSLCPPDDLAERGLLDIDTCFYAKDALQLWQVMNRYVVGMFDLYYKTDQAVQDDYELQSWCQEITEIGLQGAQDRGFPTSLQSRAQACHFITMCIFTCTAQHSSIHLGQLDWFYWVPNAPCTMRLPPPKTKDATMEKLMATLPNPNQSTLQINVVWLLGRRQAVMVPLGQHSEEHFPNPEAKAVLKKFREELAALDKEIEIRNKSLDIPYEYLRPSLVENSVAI
Summary of the method: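 HT22 mouse hippocampal cells were grown in DMEM with 10% FBS and penicillin/streptomycin, seeded at 1 × 10^4 cells/well and treated 18 h later at 50–70% confluence. Medium was exchanged for fresh medium with 5 mM glutamate plus compound or DMSO (≤0.1% final). Death was scored as percent LDH released to the medium versus the cell extract, background-subtracted.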

[12] = target: T3, Polyunsaturated fatty acid lipoxygenase ALOX15 (Mus musculus); test: Inhibition of 12/15-lipoxygenase in mouse HT22 cells assessed as reduction of 12-HETE production at 10 uM after 24 hrs by HPLC/MS analysis; assay type: cell-based; conditions: HT-22
Summary of the method: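 HT22 cells were grown in 75 cm² flasks in phenol red-free DMEM with 5% FBS and treated at 50–70% confluence with 5 mM glutamate with or without compound. After 24 h the eicosanoid fraction of the medium was isolated on a C-18 cartridge. 12-HETE was quantified by HPLC/MS against a 12(S)-HETE standard curve.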

Brain [13] = test: Cmax in CD1 mouse brain at 30 mg/kg, ip; assay type: ADME, organism-based; design: dose 30 mg/kg, route intraperitoneal; conditions: in vivo; summary of the method: as §3
Brain [14] = test: Half life in CD1 mouse brain at 30 mg/kg, ip; assay type: ADME, organism-based; design: dose 30 mg/kg, route intraperitoneal; conditions: in vivo; summary of the method: as §3
Liver [15] = test: Metabolic stability in mouse liver microsomes measured over 1 hr in absence of NADPH; assay type: ADME; summary of the method: as §2
[16] = Stability of the compound in buffer at pH 9 measured over 48 hrs; assay type: physicochemical; conditions: pH 9, 48 h

In the case of CNc1oc(-c2cccc3ccccc23)nc1C#N, the t1/2 (Liver microsome [1]) is reported as 18 min, the Stability [2] is reported as “Stable” and the t1/2 (Liver [3]) is reported as 5.5 min. For the same compound, the Stability (Liver microsome [4]) was “Stable”, the t1/2 (Plasma [5]) was 66 min and the Stability [6] was “Stable”. For the same compound, the Activity (Mus musculus) was 30%, the Cmax (Plasma [7]) was 13.8 µM and the inhibition [8] was under 10%. The inhibition [9] was under 10%, the remaining at 2 h [10] was 100% and the inhibition [11] was “Dose-dependent effect”. For the same compound, the inhibition [12] was “Active”, the Cmax (Brain [13]) was 28.8 µM and the t1/2 (Brain [14]) was 60 min. For the same compound, the Stability (Liver [15]) was “Stable” and the Stability [16] was “Stable”.
